# ChEMBL document CHEMBL1240380, “Acinetobacter baumannii increases tolerance to antibiotics in response to monovalent cations” (Antimicrob Agents Chemother, 2010)
# Activity calls are given as the source filed them. No cut-off for these calls is given here.
# Key:
# [1] = tested on: Acinetobacter baumannii; test: Antibacterial activity against Acinetobacter baumannii ATCC 17978 assessed as bacterial growth at 0.75 mg/L in presence of 150 mM NaCl; format: functional
# Outline: (§1)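 Overnight cultures were diluted 1:100 in NaCl-free MHB and grown to OD600 0.4. They were then diluted to 10^5 CFU/ml in MHB with or without 150 mM NaCl, plus or minus antibiotic. Growth was run in triplicate for 12 h at 37°C with shaking at 180 rpm, and OD600 was read every 2 h.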
# [2] = tested on: Acinetobacter baumannii; test: Antibacterial activity against Acinetobacter baumannii using MHB medium assessed as bacterial growth at 0.75 mg/L in presence of 150 mM of KCl; format: functional, organism-based
# Outline: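 Growth-curve challenge with 150 mM KCl in place of NaCl. Overnight cultures were diluted 1:100 in NaCl-free MHB and grown to OD600 0.4. They were then diluted to 10^5 CFU/ml in MHB with or without 150 mM KCl, plus antibiotic. Cultures ran in triplicate for 12 h at 37°C with shaking at 180 rpm, and OD600 was read every 2 h.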
# [3] = tested on: Acinetobacter baumannii; test: Antibacterial activity against Acinetobacter baumannii using MHB medium assessed as bacterial growth at 1.5 mg/L after 12 hrs in presence of 30 mg/L efflux pump inhibitor PAbetaN; format: functional, organism-based
# [4] = tested on: Acinetobacter baumannii; test: Antibacterial activity against Acinetobacter baumannii using MHB medium with 150 mM assessed as bacterial growth at 1.5 mg/L after 12 hrs in presence of 30 mg/L efflux pump inhibitor PAbetaN; format: functional, organism-based
# [5] = tested on: Acinetobacter baumannii; test: Antibacterial activity against Acinetobacter baumannii ATCC 17978 using MHB medium assessed as bacterial growth at 0.75 mg/L after 12 hrs; format: functional, organism-based; outline: as §1
# [6] = tested on: Acinetobacter baumannii; test: Antibacterial activity against Acinetobacter baumannii ATCC 17978 using MHB medium with 150 mM NaCl assessed as bacterial growth at 0.75 mg/L after 12 hrs; format: functional, organism-based; outline: as §1
# [7] = tested on: Acinetobacter baumannii; test: Antibacterial activity against Acinetobacter baumannii isolate 510 using MHB medium assessed as bacterial growth at 0.75 mg/L after 12 hrs; format: functional, organism-based; outline: as §1
# [8] = tested on: Acinetobacter baumannii; test: Antibacterial activity against Acinetobacter baumannii isolate 510 using MHB medium with 150 mM NaCl assessed as bacterial growth at 0.75 mg/L after 12 hrs; format: functional, organism-based; outline: as §1
# [9] = tested on: Acinetobacter baumannii; test: Antibacterial activity against Acinetobacter baumannii isolate 2824 using MHB medium assessed as bacterial growth at 0.75 mg/L after 12 hrs; format: functional, organism-based; outline: as §1
# [10] = tested on: Acinetobacter baumannii; test: Antibacterial activity against Acinetobacter baumannii isolate 2824 using MHB medium with 150 mM NaCl assessed as bacterial growth at 0.75 mg/L after 12 hrs; format: functional, organism-based; outline: as §1
# [11] = tested on: Acinetobacter baumannii; test: Antibacterial activity against Acinetobacter baumannii isolate 2898 using MHB medium assessed as bacterial growth at 0.75 mg/L after 12 hrs; format: functional, organism-based; outline: as §1
# [12] = tested on: Acinetobacter baumannii; test: Antibacterial activity against Acinetobacter baumannii isolate 2898 using MHB medium with 150 mM NaCl assessed as bacterial growth at 0.75 mg/L after 12 hrs; format: functional, organism-based; outline: as §1
# [13] = tested on: Acinetobacter baumannii; test: Antibacterial activity against Acinetobacter baumannii isolate 4860 using MHB medium assessed as bacterial growth at 0.75 mg/L after 12 hrs; format: functional, organism-based; outline: as §1
# [14] = tested on: Acinetobacter baumannii; test: Antibacterial activity against Acinetobacter baumannii isolate 4860 using MHB medium with 150 mM NaCl assessed as bacterial growth at 0.75 mg/L after 12 hrs; format: functional, organism-based; outline: as §1
# [15] = tested on: Acinetobacter baumannii; test: Antibacterial activity against Acinetobacter baumannii isolate 5191 using MHB medium assessed as bacterial growth at 0.75 mg/L after 12 hrs; format: functional, organism-based; outline: as §1
# [16] = tested on: Acinetobacter baumannii; test: Antibacterial activity against Acinetobacter baumannii isolate 5191 using MHB medium with 150 mM NaCl assessed as bacterial growth at 0.75 mg/L after 12 hrs; format: functional, organism-based; outline: as §1
# [17] = tested on: Acinetobacter baumannii; test: Antibacterial activity against Acinetobacter baumannii ATCC 17978 using MHB medium after 24 hrs; format: functional
# Outline: (§2)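 MIC by CLSI broth microdilution in MHB, with the medium supplemented with 150 mM NaCl where indicated. The read-out was taken after 24 h of drug exposure.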
# [18] = tested on: Acinetobacter baumannii; test: Antibacterial activity against Acinetobacter baumannii ATCC 17978 using MHB medium with 150 mM NaCl after 24 hrs; format: functional; outline: as §2
# [19] = tested on: Acinetobacter baumannii; test: Antibacterial activity against Acinetobacter baumannii isolate 510 using MHB medium after 24 hrs; format: functional, organism-based; outline: as §2
# [20] = tested on: Acinetobacter baumannii; test: Antibacterial activity against Acinetobacter baumannii isolate 510 using MHB medium with 150 mM NaCl after 24 hrs; format: functional, organism-based; outline: as §2
# [21] = tested on: Acinetobacter baumannii; test: Antibacterial activity against Acinetobacter baumannii isolate 2824 using MHB medium after 24 hrs; format: functional, organism-based; outline: as §2
# [22] = tested on: Acinetobacter baumannii; test: Antibacterial activity against Acinetobacter baumannii isolate 2824 using MHB medium with 150 mM NaCl after 24 hrs; format: functional, organism-based; outline: as §2
# [23] = tested on: Acinetobacter baumannii; test: Antibacterial activity against Acinetobacter baumannii isolate 2898 using MHB medium after 24 hrs; format: functional, organism-based; outline: as §2
# [24] = tested on: Acinetobacter baumannii; test: Antibacterial activity against Acinetobacter baumannii isolate 2898 using MHB medium with 150 mM NaCl after 24 hrs; format: functional, organism-based; outline: as §2
# [25] = tested on: Acinetobacter baumannii; test: Antibacterial activity against Acinetobacter baumannii isolate 4860 using MHB medium after 24 hrs; format: functional, organism-based; outline: as §2
# [26] = tested on: Acinetobacter baumannii; test: Antibacterial activity against Acinetobacter baumannii isolate 4860 using MHB medium with 150 mM NaCl after 24 hrs; format: functional, organism-based; outline: as §2
# [27] = tested on: Acinetobacter baumannii; test: Antibacterial activity against Acinetobacter baumannii isolate 5191 using MHB medium after 24 hrs; format: functional, organism-based; outline: as §2
# [28] = tested on: Acinetobacter baumannii; test: Antibacterial activity against Acinetobacter baumannii isolate 5191 using MHB medium with 150 mM NaCl after 24 hrs; format: functional, organism-based; outline: as §2
# [29] = tested on: Acinetobacter baumannii; test: Antibacterial activity against Acinetobacter baumannii using MHB medium with NaCl in presence of efflux pump inhibitor PAbetaN; format: functional, organism-based
# Outline: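 Cells in MHB with or without 150 mM NaCl were pretreated with 60 mg/liter PAβN for 30 min at room temperature before antibiotic was added. Cultures at 10^5 CFU/ml were then grown in triplicate for 12 h at 37°C with shaking at 180 rpm, and OD600 was monitored every 2 h.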
sequence,measurement,setting,value
COLISTIN,Activity,[1],inactive
same,Activity,[2],inactive
same,Activity,[3],inactive
same,Activity,[4],inactive
same,Activity,[5],Active
same,Activity,[6],inactive
same,Activity,[7],Active
same,Activity,[8],inactive
same,Activity,[9],Active
same,Activity,[10],inactive
same,Activity,[11],Active
same,Activity,[12],inactive
same,Activity,[13],Active
same,Activity,[14],inactive
same,Activity,[15],Active
same,Activity,[16],inactive
same,MIC,[17],0.75 µg/mL
same,MIC,[18],1.5 µg/mL
same,MIC,[19],0.75 µg/mL
same,MIC,[20],1.5 µg/mL
same,MIC,[21],0.75 µg/mL
same,MIC,[22],1.5 µg/mL
same,MIC,[23],1 µg/mL
same,MIC,[24],1.5 µg/mL
same,MIC,[25],2 µg/mL
same,MIC,[26],1.5 µg/mL
same,MIC,[27],0.75 µg/mL
same,MIC,[28],1.5 µg/mL
same,MIC,[29],> 4 µg/mL
